# According to the RNAGym collection of RNA variant scans (doi:10.1126/science.aae0568):
# This sample holds only a part of the variants without activity.
# B1: tRNA (parent)
# chain: GUUCCGUUGGCGUAAUGGUAACGCGUCUCCCUCCUAAGGAGAAGACUGCGGGUUCGAGUCCCGUACGGAACG
# Variants of: B1
# Assay: yeast fitness relative to wild type (ratio to wild type); higher = fitter; tRNA-Arg(CCU), competitive growth, 37 C, YPD
# How it was run: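 Changes in genotype frequencies gave Darwinian fitness relative to wild type. Frequencies were read by 100-nucleotide paired-end sequencing of gene amplicons before and after pooled Saccharomyces cerevisiae strains, carrying tRNA-Arg(CCU) gene variants at the native locus, were competed in YPD at 37°C for 24 hours in six replicates. A genotype was kept only with ≥ 100 starting reads, and estimates < 0.5 were set to 0.5.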
row,Variant,yeast fitness
1,GUUCCGUUGGCGUAAUGGUAACGCGUCUCCCUCCUAAGGAGAAGACUACAGGUUCGAGUCCCGUACGGAUCG [G48A G50A A70U],0.812
2,GUUCCGUUGGCGUAAUGGUAACGCGUCUCCCUCCUAAGGAGGAGACUGCGGCUUCGAGUCCAGUACGGAACG [A42G G52C C62A],≤ 0.5
3,GUUCCGUUGGCGUAAUGGUUACGCGUCUCCCUCCUAAGGAGAAGACUGCGGGUUCGAGUCGCGUUCGGAACG [A20U C61G A65U],≤ 0.5
4,GUUUCGUUGGCGUAAUGGUAACGCGUCUCCCUCCUAAGGAGAACACUGCGGGUUCGAGUCCCGUACGGAACG [C4U G44C],1.01
5,GUUCCGUUGGCGUAAUGGUAACGCGUCUCCCUCAUAAGGAGAAGACUGCGGCUUCGAGUCCCGUACGGAACG [C34A G52C],0.721
6,GUUCCGUUGGCGUAAUGGUAACGCGUCUCCCUGCUAAGGAGAAGACUGCGGGUUCGAGUCCCGUACGCAACG [C33G G68C],0.558
7,GUUCCGUUGGAGUAAUGGUAACGCGUCUCCCUCCUAAGGAGAAGACCGCGGGUUCGAGUCCAGUACGGAACG [C11A U47C C62A],≤ 0.5
8,GUUCCGAUGGCGUAAUGGUAACGCGUCUGCCUCCUAAGGAGAAGACUGCGGGUUCGAGUCCCGUACUGAACG [U7A C29G G67U],≤ 0.5
9,GUUCCGUUGGCGUAAUGGUAACGCGUCUCCCUCCUAAGGAGAAGACUGCGGGUUCGAGUCACGUAUGGCACG [C61A C66U A69C],0.601
10,GUUCCGUUGGCGUAAUGGUAACGCGUCUCCAUCCUAAGGAGAAGACUGCGGGUUCGAGUCCCGUAUGGAACG [C31A C66U],0.788
11,GUCCCGUUGGCGUAAUGGUGACGUGUCUCCCUCCUAAAGAGAAGACUGCGGGUUCGACUCCCGUACGGAACG [U3C A20G C24U G38A G58C],≤ 0.5
12,GUUCUGUUGGCGCAAUGGAAUCGAGUCUCCCUCCUAAGGAGAAGACUGCGGGUCCGAGUCCCGUACGGAACG [C5U U13C U19A A21U C24A U54C],≤ 0.5
13,GUUCUGUUGGCGUAAUGGUAAUGCGUCUCCCUCCUAAGGAGAAGACUGCGGGCUCGAGGCGUGUACGGAACG [C5U C22U U53C U59G C61G C62U],≤ 0.5
14,GUUCCGUUGGCGUAAUGGUAACGCGUCUCCCUCUUAAGGAAAAGACUGGGGGUUCGAGUCCCGUACGGAACG [C34U G41A C49G],0.535
15,GUUCCGUUGGCGUAAUGGUAACGCGUCUCCCUCCUAAGAAGAAGACUGCGGGUUCGAGUCCCGUGCGGAACG [G39A A65G],0.985
16,GUUCCGUUGGUGUAAUGGUAACGCGUCUCCCUCCUAAAGUGAAGACUGCGGCUUCGAGUCCCGUACGCGACG [C11U G38A A40U G52C G68C A69G],≤ 0.5
17,GUUCCGUUGGCGUAAUGGUAACCCGUCGCCCUCCUAAGGAGUAGACUGCGGGUUCGAGACCCGUACGGAACG [G23C U28G A42U U59A],≤ 0.5
18,GUUCCGUCGGCGUAAUGGUAACGCCUCUCCCUCCUAAGGAGAAGACUGAGGGUUCGAGUCCCGUACGGAACG [U8C G25C C49A],0.515
19,GUUGCGUUGACGUAAUGGUAGCGCGUCUCCCUCCUAAGGAGAAGACUGCGGGUUCGAGUCCCGUACGGAACG [C4G G10A A21G],0.547

row,Variant,yeast fitness
1,GGUCCGUUGGCGUAAUGGUAACGCGUCUCCCUCCUAAGGAGAAAACUGCGCGUUCGAGUCCCGUUCGGAACG [U2G G44A G51C A65U],≤ 0.5
2,GUUCGGUUGGCGUAGUGGUAACGCGUCUCCCUCCUGAGGAGAGGACUGCGGGUUCGAGUCCCGUACGGAACG [C5G A15G A36G A43G],0.593
3,GUUCCGUUGGCGUACUGGUAGUGCGUCUCCCUCCUAAGGAGAAGACUGUGGGUUCGAGUCCCGUACGGAACG [A15C A21G C22U C49U],≤ 0.5
4,GAUCGGUUGGCGUAAUGGUAACGUGUCUCGCUCCUAAGGAGAAGACUGCGGGUUCGAGUCCCGUACGGACCG [U2A C5G C24U C30G A70C],0.54
5,GUUCCGUUGGCGUAAUGGUAACGCGUCUUCCUCUUAAGGAGAAGACUGCGGGUUCGCGUCCCAUACGGAGCG [C29U C34U A57C G63A A70G],≤ 0.5
6,GUUGCCUUGGCGUAAUGGUACCGCGUCUCCUUCCAAAGGAGAAGACGGCGGGUUCGAGUCCCGUACGGAACG [C4G G6C A21C C31U U35A U47G],0.569
7,GUUCCGUUGGCGAAAUGGUAAAGCGUUUCCCUCCUAAGGAGUAGACUGCGGGUUCGAGUCCCGUACGGAACG [U13A C22A C27U A42U],≤ 0.5
8,GUUCCGUUGGCGUAAUGGUCACGCGUCUCCCUCCUAAGGAGAAGUCUGCGGGUUCGAGUCCCGUGCGGAACG [A20C A45U A65G],0.58
9,GUUCCGUUGGCGUAAUGGAAACGCGUCCCCCUCCUAAGCAGAAGACUGCGGGUUCGAGUCCCGUACGGAACG [U19A U28C G39C],≤ 0.5
10,GUUCCGUUGGUGUAAUGGUAACGCGUCUCCCUCCUAAGGAGAAAACUGCGGGUUCGAGUCCCAUACGGAACG [C11U G44A G63A],0.74
11,GUUCCGUUCGCGUAAUGGUACCGCGUCUCCCUCCUAAGGAGAAGACUGCGGGUUCGAGUCCCGUACGGAACG [G9C A21C],0.652
12,GUUCCGUUGGCGUAAUGGUAACACGUCUACGUCCUAAGGAGAAGACUGCGGGUUCGAGUCCCGUACGGAACG [G23A C29A C31G],0.664
13,GUUCCGUUGGCGUAAUGGUCACGCGUCUCCCUCCUAAGGAGAAGACUGAGGGUACGAAUACCGUACGGAACG [A20C C49A U54A G58A C60A],0.593
14,GUGCCGUUGGCGUAAUGGUAACGCGUCUCCCUCCUAAGGAGAAGGCUGCGGGUUCGAGUCCCGUACGGAACG [U3G A45G],1
15,GUUCCGUUAGCGUAUUGGUGACGCGUCUCCCUCCUAAGGAGAAGACUGCGGGUUCGAGUCCCGUUCGGAACG [G9A A15U A20G A65U],≤ 0.5
16,GUUCCGUUGGCGGAAUGGUAUAGCAUCUCCCUCCUAAGGAGAAGACUGCGGUUUCGAGUCCCGUACGGAACG [U13G A21U C22A G25A G52U],≤ 0.5
17,GUUCCGUUGGCGUAAUGGUAACGGGUCUCCUUACUAAGGAGAAGACUGCCGGUUCGAGUCCCGUACGGAACG [C24G C31U C33A G50C],≤ 0.5
18,GUUCGGUUGGCGUAAUGGUAACGCGUCUCCCUCCUAAGGAGAAGACUGCGGGUUCGAGUCCCGUACGGUACG [C5G A69U],0.894
19,GUUCCGUCGGCGUAAUGGUAACGCGUCUCCCUCUUAAGGAGAAGCCUGCGGGUUCGAGUCCCGUACGGCCCG [U8C C34U A45C A69C A70C],≤ 0.5
